Test results taken from ChEMBL document CHEMBL4007452, “Discovery of an Orally Selective Inhibitor of Signal Transducer and Activator of Transcription 3 Using Advanced Multiple Ligand Simultaneous Docking” (J Med Chem, 2017).
pIC50: −log10 of the molar value. Calls of active or inactive are those of the source. The calls are words filed in the database; no cut-off is given here.

Tests used:
MDA-MB-231 [1] = assay: Anticancer activity against human MDA-MB-231 cells xenografted in BALB/c nude mouse assessed as reduction in tumor volume at 10 mg/kg, po qd administered for 32 days; type: functional; parameters: scale not given: the % may be the effect or the level left
Method in brief: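 Female athymic BALB/c nude mice, 6 weeks old, bearing s.c. flank MDA-MB-231 xenografts (5 x 10^6 cells). Dosing began at about 100 mm3 tumor volume; 8 mice per group, one tumor each. Drug was given orally in saline, with a saline vehicle control, for 32 days. Caliper L and W measured every other day; volume = 0.5236×L×W².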

[2] = AUC (0 to t) in Sprague-Dawley rat plasma at 10 mg/kg, po measured after 24 hrs by UPLC analysis; type: ADME, organism-based; parameters: time < 24 hr, dose 10 mg/kg, route oral
Method in brief: (§1)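 Rat plasma sampled from 2 min to 24 h after a single i.v. (1 mg/kg) or p.o. (10 mg/kg) dose. Parameters were derived from the concentration-time profiles. The bioanalytical method was validated to FDA guidelines for selectivity, linearity, LLOQ, accuracy, precision, recovery, matrix effect and stability.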

[3] = Antiproliferative activity against human UW288-1 cells after 24 hrs by MTT assay; type: functional, cell-based; settings: UW288-1, 24 h
Method in brief: (§2)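 Cells were seeded at 3000 per well and incubated 24 h at 37 °C. Compounds were added in triplicate with 10% FBS: 0.1-10 or 0.1-20 µM for cancer lines, 3.125-400 µM for MCF-10A. Viability was read by MTT absorbance at 595 nm, with IC50 fitted from the curves. DMSO stocks were 20 mM.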

[4] = Apparent volume of distribution in Sprague-Dawley rat plasma at 1 mg/kg, iv measured after 24 hrs by UPLC analysis; type: ADME, organism-based; settings: read-out: Vz; method in brief: as §1
[5] = Cmax in Sprague-Dawley rat plasma at 10 mg/kg, po measured after 24 hrs by UPLC analysis; type: ADME, organism-based; parameters: dose 10 mg/kg, route oral; method in brief: as §1
MCF-10A = assay: Antiproliferative activity against human MCF10A cells after 24 hrs by MTT assay; type: cell-based; method in brief: as §2
[6] = target: T1, Signal transducer and activator of transcription 3 (Homo sapiens, UniProt P40763); settings: 5 to 10 uM
T1 sequence (P40763 whole entry): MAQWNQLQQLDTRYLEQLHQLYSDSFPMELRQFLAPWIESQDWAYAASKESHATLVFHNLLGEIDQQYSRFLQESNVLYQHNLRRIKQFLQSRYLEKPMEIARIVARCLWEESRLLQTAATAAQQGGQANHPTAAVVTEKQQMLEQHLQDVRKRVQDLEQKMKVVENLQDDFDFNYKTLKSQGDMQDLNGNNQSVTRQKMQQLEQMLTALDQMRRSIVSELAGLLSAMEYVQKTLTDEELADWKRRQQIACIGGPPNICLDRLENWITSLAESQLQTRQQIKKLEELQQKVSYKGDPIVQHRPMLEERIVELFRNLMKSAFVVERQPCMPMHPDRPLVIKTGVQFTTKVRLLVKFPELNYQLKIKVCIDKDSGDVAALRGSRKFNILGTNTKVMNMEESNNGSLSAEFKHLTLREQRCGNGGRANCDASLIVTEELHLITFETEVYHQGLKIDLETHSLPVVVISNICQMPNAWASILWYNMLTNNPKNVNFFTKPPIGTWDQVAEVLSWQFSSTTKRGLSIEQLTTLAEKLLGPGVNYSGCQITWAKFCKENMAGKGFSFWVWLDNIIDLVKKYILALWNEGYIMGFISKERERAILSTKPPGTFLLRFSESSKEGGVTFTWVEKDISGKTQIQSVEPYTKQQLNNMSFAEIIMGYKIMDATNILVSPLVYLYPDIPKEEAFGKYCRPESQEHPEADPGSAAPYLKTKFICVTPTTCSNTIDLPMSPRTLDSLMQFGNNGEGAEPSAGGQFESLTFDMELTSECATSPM

[7] = Clearance in Sprague-Dawley rat plasma at 1 mg/kg, iv measured after 24 hrs by UPLC analysis; type: ADME, organism-based
Method in brief: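 Parameters were derived from the concentration-time profiles. The bioanalytical method was validated to FDA guidelines for selectivity, linearity, LLOQ, accuracy, precision, recovery, matrix effect and stability.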

[8] = Tmax in Sprague-Dawley rat plasma at 10 mg/kg, po measured after 24 hrs by UPLC analysis; type: ADME, organism-based
Method in brief: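 Rats dosed i.v. or p.o. Plasma concentrations followed from 2 min to 24 h after dosing. The bioanalytical method was validated to FDA guidelines for selectivity, linearity, LLOQ, accuracy, precision, recovery, matrix effect and stability.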

Mus musculus [9] = assay: Effect on total STAT3 level in BALB/c nude mouse xenografted with human MDA-MB-231 at 2.5 to 10 mg/kg, po qd administered for 32 days by Western blot analysis; type: ADME, organism-based; settings: in vivo, 768 h
Method in brief: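 Whole-cell lysates from MDA-MB-231 xenograft tumors of mice dosed orally at 2.5, 5 or 10 mg/kg were immunoblotted for P-STAT3(Y705), T-STAT3 and GAPDH.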

[10] = MRT (0 to infinity) in Sprague-Dawley rat plasma at 1 mg/kg, iv measured after 24 hrs by UPLC analysis; type: ADME, organism-based; method in brief: as §1
[11] = Antiproliferative activity against human UW426 cells after 24 hrs by MTT assay; type: functional, cell-based; settings: UW426, 24 h; method in brief: as §2
Mus musculus [12] = assay: Toxicity in BALB/c nude mouse xenografted with human MDA-MB-231 cells assessed as heart damage at 2.5 to 10 mg/kg, po qd administered for 32 days by H&E staining based light microscopy; type: organism-based; settings: in vivo, 768 h
Method in brief: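 6-week-old female athymic SPF BALB/c nude mice received 5 x 10^6 MDA-MB-231 cells s.c. in the flank. Oral treatment began once tumors reached about 100 mm3, with 8 mice per group and a saline vehicle control. […] Treatment lasted 32 days. Heart, liver, spleen, lung and kidney were fixed 48 h in 10% neutral-buffered formaldehyde, paraffin-embedded, cut at 5 µm, H&E-stained and examined by light microscopy.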

MDA-MB-231 [13] = assay: Anticancer activity against human MDA-MB-231 cells xenografted in BALB/c nude mouse assessed as reduction in tumor volume at 5 mg/kg, po qd administered for 32 days; type: functional; parameters: scale not given: the % may be the effect or the level left; settings: in the assay text read “tumor weight” for “tumor volume”
MDA-MB-231 [14] = assay: Effect on total STAT3 level in human MDA-MB-231 cells at 2.5 to 5 uM after 12 hrs by immunoblot analysis; type: ADME, cell-based; settings: mda-mb-231, 12 h
Method in brief: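 MDA-MB-231 cells at 60–80% confluence were treated 12 h with 10% FBS at 2.5-10 µM or 2.5-5 µM, against a DMSO control. Whole-cell lysates were immunoblotted, with bands quantified as percent of control.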

[15] = MRT (0 to t) in Sprague-Dawley rat plasma at 1 mg/kg, iv measured after 24 hrs by UPLC analysis; type: ADME, organism-based; method in brief: as §1
[16] = target: T1, Signal transducer and activator of transcription 3; settings: 5 uM

Work on NS(=O)(=O)c1cccc2c1C(=O)C=C(Nc1ccccc1N1CCNCC1)C2=O yielded an Activity (MDA-MB-231 [1]) of 70%, an AUC(0-t) at 24 h [2] of 850 ng·h/mL and a pIC50 [3] of 5.55. For the same molecule, the Vd [4] was 4.94 L/kg, the Cmax [5] was 540 ng/mL and the pIC50 (MCF-10A) was 3.89. For the same molecule, the inhibition [6] was “Active”, the clearance [7] was 87.7 mL/min/kg and the Tmax [8] was 30 min. For the same molecule, the Activity (Mus musculus [9]) was “Non-Toxic”, the MRT inf [10] was 42.6 min and the pIC50 [11] was 5.92. For the same molecule, the Activity (Mus musculus [12]) was “Non-Toxic”, the Activity (MDA-MB-231 [13]) was 60% and the Activity (MDA-MB-231 [14]) was “Non-Toxic”. For the same molecule, the MRT last at 24 h [15] was 33 min and the inhibition [16] was “Tde”.
